# In ChEMBL document CHEMBL4813962, “Design, synthesis and biological evaluation of sulfamoylphenyl-quinazoline derivatives as potential EGFR/CAIX dual inhibitors” (Eur J Med Chem, 2021):
# Activity calls are given as the source filed them. No cut-off for these calls is given here.
# Tests used:
# A549 [1] = assay: cells; format: functional, cell-based; conditions: Homo sapiens, A549, 72 h
# A-431 = assay: cells; format: functional, cell-based; conditions: Homo sapiens, A-431, 72 h
# NCI-H1975 [2] = assay: Antiproliferative activity against human NCI-H1975 cells assessed as reduction in cell viability incubated for 72 hrs by MTT assay; format: functional, cell-based; conditions: NCI-H1975, 72 h
# [3] = target: T1, Epidermal growth factor receptor (Homo sapiens, UniProt P00533)
# [4] = target: Epidermal growth factor receptor (Homo sapiens, UniProt P00533, T790M)
# Carbonic anhydrase 2 = Carbonic anhydrase 2 (Homo sapiens, UniProt P00918); assay: Inhibition of human carbonic anhydrase 2 using p-nitrophenyl acetate as substrate by UV-VIS spectrophotometric analysis
# Carbonic anhydrase 9 [5] = target: T2, Carbonic anhydrase 9 (Homo sapiens, UniProt Q16790)
# NCI-H1975 [6] = assay: Induction of apoptosis in human NCI-H1975 cells assessed as viable cells at 2 uM incubated for 24 hrs by annexin V-FITC and propidium iodide based flow cytometry analysis (reference value: 93.2 %); format: functional; conditions: read-out: Activity
# NCI-H1975 [7] = assay: Induction of apoptosis in human NCI-H1975 cells assessed as early apoptotic cells at 2 uM incubated for 24 hrs by annexin V-FITC and propidium iodide based flow cytometry analysis (reference value: 1.34 %); format: functional
# NCI-H1975 [8] = assay: Induction of apoptosis in human NCI-H1975 cells assessed as late apoptotic cells at 2 uM incubated for 24 hrs by annexin V-FITC and propidium iodide based flow cytometry analysis (reference value: 4.98 %); format: functional
# NCI-H1975 [9] = assay: Induction of apoptosis in human NCI-H1975 cells assessed as necrotic cells at 2 uM incubated for 24 hrs by annexin V-FITC and propidium iodide based flow cytometry analysis (reference value: 0.455 %); format: functional
# NCI-H1975 [10] = assay: Induction of cell cycle arrest in human NCI-H1975 cells assessed as G1 phase at 2 uM incubated for 24 hrs by propidium iodide based flow cytometry analysis (reference value: 60.76 %); format: functional
# NCI-H1975 [11] = assay: Induction of cell cycle arrest in human NCI-H1975 cells assessed as S phase at 2 uM incubated for 24 hrs by propidium iodide based flow cytometry analysis (reference value: 24.50 %); format: functional
# NCI-H1975 [12] = assay: Induction of cell cycle arrest in human NCI-H1975 cells assessed as G2/M phase at 2 uM incubated for 24 hrs by propidium iodide based flow cytometry analysis (reference value: 14.74 %); format: functional
# NCI-H1975 [13] = assay: Downregulation of carbonic anhydrase in human NCI-H1975 cells at 2 uM incubated for 24 hrs in hypoxic condition by Western blot analysis; format: functional, cell-based
# In short: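 H1975 cells treated 24 h under hypoxia (1% O2, 94% N2, 5% CO2, 37 °C), with untreated cells as negative control. Lysed on ice for 30 min, spun at 20 000 g (4 °C, 10 min), protein measured by BCA. Equal protein run on 12% SDS-PAGE and moved to PVDF. Blocked in 5% milk/TBST, anti-CAIX overnight at 4 °C, peroxidase secondary 2 h, chemiluminescent detection.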
# L02 = assay: cells; format: functional, cell-based; conditions: Homo sapiens, L02, 72 h
# NCI-H1975 [14] = assay: Induction of apoptosis in human NCI-H1975 cells assessed as viable cells at 5 uM incubated for 24 hrs by annexin V-FITC and propidium iodide based flow cytometry analysis (reference value: 93.2 %); format: functional; conditions: read-out: Activity
# NCI-H1975 [15] = assay: Induction of apoptosis in human NCI-H1975 cells assessed as early apoptotic cells at 5 uM incubated for 24 hrs by annexin V-FITC and propidium iodide based flow cytometry analysis (reference value: 1.34 %); format: functional
# NCI-H1975 [16] = assay: Induction of apoptosis in human NCI-H1975 cells assessed as late apoptotic cells at 5 uM incubated for 24 hrs by annexin V-FITC and propidium iodide based flow cytometry analysis (reference value: 4.98 %); format: functional
# NCI-H1975 [17] = assay: Induction of apoptosis in human NCI-H1975 cells assessed as necrotic cells at 5 uM incubated for 24 hrs by annexin V-FITC and propidium iodide based flow cytometry analysis (reference value: 0.455 %); format: functional
# NCI-H1975 [18] = assay: Induction of apoptosis in human NCI-H1975 cells incubated for 24 hrs by annexin V-FITC and propidium iodide based flow cytometry analysis; format: functional, cell-based; conditions: dose 2-5 µM
# NCI-H1975 [19] = assay: Induction of cell cycle arrest in human NCI-H1975 cells incubated for 24 hrs by propidium iodide based flow cytometry analysis; format: functional; conditions: dose 2-5 µM
# NCI-H1975 [20] = assay: Induction of cell cycle arrest in human NCI-H1975 cells assessed as G1 phase at 5 uM incubated for 24 hrs by propidium iodide based flow cytometry analysis (reference value: 60.76 %); format: functional
# NCI-H1975 [21] = assay: Induction of cell cycle arrest in human NCI-H1975 cells assessed as S phase at 5 uM incubated for 24 hrs by propidium iodide based flow cytometry analysis (reference value: 24.50 %); format: functional
# NCI-H1975 [22] = assay: Induction of cell cycle arrest in human NCI-H1975 cells assessed as G2/M phase at 5 uM incubated for 24 hrs by propidium iodide based flow cytometry analysis (reference value: 14.74 %); format: functional
# NCI-H1975 [23] = assay: Antimigratory activity in human NCI-H1975 cells assessed as reduction in cell migration incubated for 24 hrs by wound healing assay; format: functional, cell-based; conditions: dose 0.5-1 µM
# In short: (§1)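 H1975 monolayer scratched with pipette tip, washed twice with PBS, then kept in serum-free medium with test compound at 0.5 or 1.0 µM; untreated control got medium only. Wound photographed by inverted microscope after 24 h and wound area traced. Migration rate = (0 h wound area − […] wound area)/0 h wound area.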
# NCI-H1975 [24] = assay: Antimigratory activity in human NCI-H1975 cells assessed as cell migration at 1 uM incubated for 24 hrs by wound healing assay (reference value: 51.2 %); format: functional
# In short: as §1
# [25] = target: T1, Epidermal growth factor receptor; assay: Inhibition of EGFR in human NCI-H1975 cells assessed as reduction in EGFR phosphorylation incubated for 24 hrs by Western blot analysis; format: cell-based; conditions: dose 2-5 µM
# In short: (§2)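 H1975 cells exposed to 2 or 5 µM compound for 24 h under normoxia. Lysates made on ice, protein measured by BCA, equal amounts separated on 12% SDS-PAGE and moved to PVDF. Blots blocked in 5% milk/TBST, incubated overnight at 4 °C with antibodies to EGFR/p-EGFR, AKT/p-AKT and ERK/p-ERK, and developed by chemiluminescence.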
# [26] = target: T1, Epidermal growth factor receptor; assay: Inhibition of EGFR in human NCI-H1975 cells assessed as reduction in AKT phosphorylation incubated for 24 hrs by Western blot analysis; format: cell-based; conditions: dose 2-5 µM
# In short: as §2
# [27] = target: T1, Epidermal growth factor receptor; assay: Inhibition of EGFR in human NCI-H1975 cells assessed as reduction in ERK phosphorylation incubated for 24 hrs by Western blot analysis; format: cell-based; conditions: dose 2-5 µM
# In short: as §2
# A549 [28] = assay: Cytotoxicity against human A549 cells assessed as reduction in cell viability incubated for 72 hrs under hypoxic condition by MTT assay; format: functional, cell-based; conditions: A549, 72 h
# In short: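 A549 cells given compound for 72 h at 37 °C in hypoxia (1% O2, 94% N2, 5% CO2). Compounds taken up in DMSO and diluted in medium, final DMSO below 0.4%. MTT then added for 4 h, formazan dissolved in DMSO, absorbance read at 570/630 nm. IC50 from three parallel experiments.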
# NCI-H1975 [29] = assay: Cytotoxicity against human NCI-H1975 cells assessed as reduction in cell viability incubated for 72 hrs under hypoxic condition by MTT assay; format: functional, cell-based; conditions: NCI-H1975, 72 h
# In short: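 H1975 cells grown in medium with 10% FBS and penicillin/streptomycin under hypoxia (1% O2, 94% N2, 5% CO2) at 37 °C. Compounds dissolved in DMSO and diluted in medium, final DMSO below 0.4%. Incubated 72 h at 37 °C, then MTT (5 mg/mL) for 4 h. Formazan dissolved in DMSO and OD read at 570/630 nm. IC50 from three parallel experiments.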
# NCI-H1975 [30] = assay: Downregulation of carbonic anhydrase 9 in human NCI-H1975 cells incubated for 24 hrs in hypoxic condition by Western blot analysis; format: functional, cell-based
# In short: (§3)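 Lysates cleared at 20 000 g, protein quantified by BCA, equal amounts run on 12% SDS-PAGE and blotted to PVDF. Probed overnight at 4 °C for CAIX and HIF-1α, chemiluminescent detection.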
# Carbonic anhydrase 9 [31] = target: T2, Carbonic anhydrase 9; assay: Downregulation of carbonic anhydrase 9 in human NCI-H1975 cells assessed as reduction in HIF-1alpha incubated for 24 hrs in hypoxic condition by Western blot analysis; format: cell-based
# In short: as §3
# T1 sequence (P00533 whole entry): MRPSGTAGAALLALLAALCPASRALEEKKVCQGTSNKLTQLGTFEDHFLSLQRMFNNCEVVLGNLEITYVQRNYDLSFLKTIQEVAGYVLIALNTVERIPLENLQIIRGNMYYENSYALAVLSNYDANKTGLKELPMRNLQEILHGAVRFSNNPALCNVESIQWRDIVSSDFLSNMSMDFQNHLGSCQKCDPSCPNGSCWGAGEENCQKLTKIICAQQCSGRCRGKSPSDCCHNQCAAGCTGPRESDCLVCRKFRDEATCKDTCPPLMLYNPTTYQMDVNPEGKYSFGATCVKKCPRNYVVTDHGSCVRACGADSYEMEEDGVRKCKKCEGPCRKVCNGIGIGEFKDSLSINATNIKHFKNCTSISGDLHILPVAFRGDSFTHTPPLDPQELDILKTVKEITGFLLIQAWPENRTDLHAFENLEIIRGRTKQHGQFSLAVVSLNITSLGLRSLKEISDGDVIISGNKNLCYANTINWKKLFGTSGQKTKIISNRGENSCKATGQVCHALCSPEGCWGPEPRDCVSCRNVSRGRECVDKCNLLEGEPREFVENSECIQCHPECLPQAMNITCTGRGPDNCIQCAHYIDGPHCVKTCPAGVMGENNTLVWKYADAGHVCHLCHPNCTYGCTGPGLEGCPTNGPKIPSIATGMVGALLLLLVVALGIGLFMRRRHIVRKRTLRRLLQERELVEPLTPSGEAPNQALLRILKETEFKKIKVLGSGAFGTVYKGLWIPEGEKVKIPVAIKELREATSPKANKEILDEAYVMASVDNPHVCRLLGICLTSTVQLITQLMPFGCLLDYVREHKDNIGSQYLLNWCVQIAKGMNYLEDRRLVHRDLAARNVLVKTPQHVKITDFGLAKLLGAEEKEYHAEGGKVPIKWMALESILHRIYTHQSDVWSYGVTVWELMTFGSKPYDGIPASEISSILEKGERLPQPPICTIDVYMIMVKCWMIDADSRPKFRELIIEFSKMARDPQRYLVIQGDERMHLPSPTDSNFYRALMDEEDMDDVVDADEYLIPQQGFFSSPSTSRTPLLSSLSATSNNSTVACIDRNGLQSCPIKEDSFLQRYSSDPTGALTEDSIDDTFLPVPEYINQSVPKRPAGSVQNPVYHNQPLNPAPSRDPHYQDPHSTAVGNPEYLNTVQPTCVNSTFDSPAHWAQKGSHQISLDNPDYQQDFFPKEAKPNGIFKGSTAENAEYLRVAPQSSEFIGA
# Chain of Epidermal growth factor receptor (Homo sapiens, UniProt P00533, T790M) (P00533 25-1210 T790M limits assumed): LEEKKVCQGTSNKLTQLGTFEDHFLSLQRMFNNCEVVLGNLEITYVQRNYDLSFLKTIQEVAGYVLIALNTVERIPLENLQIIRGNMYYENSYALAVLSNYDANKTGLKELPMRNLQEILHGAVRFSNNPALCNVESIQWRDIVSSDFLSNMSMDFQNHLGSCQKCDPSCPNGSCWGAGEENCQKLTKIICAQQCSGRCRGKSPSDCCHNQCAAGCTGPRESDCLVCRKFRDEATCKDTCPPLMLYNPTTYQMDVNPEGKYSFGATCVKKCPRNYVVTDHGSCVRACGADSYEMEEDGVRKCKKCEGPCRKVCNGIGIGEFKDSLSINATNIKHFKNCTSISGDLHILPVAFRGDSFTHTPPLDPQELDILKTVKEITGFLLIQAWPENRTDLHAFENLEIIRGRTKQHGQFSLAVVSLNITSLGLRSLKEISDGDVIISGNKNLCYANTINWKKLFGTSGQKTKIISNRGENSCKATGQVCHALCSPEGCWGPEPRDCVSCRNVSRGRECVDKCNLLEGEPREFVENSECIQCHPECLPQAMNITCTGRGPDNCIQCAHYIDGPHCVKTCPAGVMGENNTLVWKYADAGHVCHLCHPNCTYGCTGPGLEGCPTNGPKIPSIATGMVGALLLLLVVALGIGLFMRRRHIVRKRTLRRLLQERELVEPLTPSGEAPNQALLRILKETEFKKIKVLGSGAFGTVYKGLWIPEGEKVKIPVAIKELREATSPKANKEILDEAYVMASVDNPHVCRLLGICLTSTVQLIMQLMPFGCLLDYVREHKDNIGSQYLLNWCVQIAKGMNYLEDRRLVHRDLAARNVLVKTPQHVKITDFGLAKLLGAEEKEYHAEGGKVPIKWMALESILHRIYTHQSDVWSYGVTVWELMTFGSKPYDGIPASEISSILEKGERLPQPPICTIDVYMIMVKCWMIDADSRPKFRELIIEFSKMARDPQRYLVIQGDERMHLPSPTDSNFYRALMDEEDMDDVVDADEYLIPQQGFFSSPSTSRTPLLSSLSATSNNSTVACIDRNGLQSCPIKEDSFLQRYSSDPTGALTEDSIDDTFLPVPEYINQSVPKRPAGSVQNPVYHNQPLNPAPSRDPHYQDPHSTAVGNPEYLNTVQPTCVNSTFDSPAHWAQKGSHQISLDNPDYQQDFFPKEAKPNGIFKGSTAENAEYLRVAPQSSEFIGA
Compound,IC50 (A549 [1]) [nM],IC50 (A-431) [nM],IC50 (NCI-H1975 [2]) [nM],IC50 [3] [nM],IC50 [4] [nM],IC50 (Carbonic anhydrase 2) [nM],IC50 (Carbonic anhydrase 9 [5]) [nM],viability at 2 µM (NCI-H1975 [6]) [%],Activity (NCI-H1975 [7]) [%],Activity (NCI-H1975 [8]) [%],Activity (NCI-H1975 [9]) [%],Activity (NCI-H1975 [10]) [%],Activity (NCI-H1975 [11]) [%],Activity (NCI-H1975 [12]) [%],also measured
COc1cc2ncnc(Nc3ccc(Cl)c(C(F)(F)F)c3)c2cc1OCCCCC(=O)Nc1ccc(S(N)(=O)=O)cc1,9270,3910,3220,13.7,37.5,356,224,,,,,,,,
COc1cc2ncnc(Nc3ccc(F)c(Cl)c3)c2cc1OCCCN1CCOCC1 [GEFITINIB],,,,,,,,86.2,7.78,5.44,0.61,47.52,18.76,33.72,
C#Cc1cccc(Nc2ncnc3cc(OC)c(OCCCCC(=O)Nc4ccc(S(N)(=O)=O)cc4)cc23)c1,7720,17700,18800,49.2,48.5,,,,,,,,,,
CC(=O)Nc1nnc(S(N)(=O)=O)s1,,,,,,,,,,,,,,,Activity (NCI-H1975 [13]): Active
COc1cc2ncnc(Nc3cccc(C(F)(F)F)c3)c2cc1OCCCCC(=O)Nc1ccc(S(N)(=O)=O)cc1,6540,4040,1940,27,9.2,278,115,68.4,21.6,7.8,2.19,36.98,15.58,47.44,IC50 (L02): > 40000 nM; viability at 5 µM (NCI-H1975 [14]): 56%; Activity (NCI-H1975 [15]): 26.6%; Activity (NCI-H1975 [16]): 14.1%; Activity (NCI-H1975 [17]): 3.4%; Activity (NCI-H1975 [18]): Dose-Dependent Effect; Activity (NCI-H1975 [19]): Dose-Dependent Effect; Activity (NCI-H1975 [20]): 27.94%; Activity (NCI-H1975 [21]): 17.21%; Activity (NCI-H1975 [22]): 54.85%; Activity (NCI-H1975 [23]): Dose-Dependent Effect; Activity (NCI-H1975 [24]): 17.9%; inhibition [25]: Dose-Dependent Effect; inhibition [26]: Dose-Dependent Effect; inhibition [27]: Dose-Dependent Effect; IC50 (A549 [28]): 2210 nM; IC50 (NCI-H1975 [29]): 1050 nM; Activity (NCI-H1975 [30]): Dose-Dependent Effect; Activity (Carbonic anhydrase 9 [31]): Dose-Dependent Effect
COc1cc2ncnc(Nc3ccc(F)c(Cl)c3)c2cc1OCCCCC(=O)Nc1ccc(S(N)(=O)=O)cc1,15500,5020,35600,18.3,61.9,,,,,,,,,,
